# In ChEMBL document CHEMBL1127478 (J Med Chem, 1994):
# Residues, ends and D or L forms follow the SMILES beside them.
# Columns and labels:
# Rattus norvegicus [1] = species: Rattus norvegicus; assay: In vitro antiuterotonic activity in rat oxytocic bioassay in the absence of Mg2+; assay type: functional; settings: read-out: pA2 (converted)
# Rattus norvegicus [2] = assay: In vivo antiuterotonic activity in the rat uterotonic assay; assay type: functional, organism-based; settings: read-out: pA2 (converted)
# Rattus norvegicus [3] = species: Rattus norvegicus; assay: Inhibition of pressor response to exogenous AVP in the pitched rat preparation; assay type: functional, organism-based; settings: read-out: pA2 (converted)
# Summary of the method: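 Pressor test in pitched rats. Reported as the negative decadic log of the effective dose (mol/kg) that reduces the effect of a 1×10^-5 mg AVP dose to the level of […] AVP. Values are mean ± SE.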
# Vasopressin V1 receptor = Vasopressin V1 receptor (Rattus norvegicus, UniProt P48974+P30560); assay: Inhibition of radioligand [3H]AVP binding to V1 receptor in rat liver plasma membrane; assay type: cell membranes
# Summary of the method: (§1)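 Competition binding with 10 nM [3H]AVP (17.4 Ci/mmol) and varying concentrations of unlabeled peptide. V1 used rat liver plasma membranes prepared by two-phase polymer separation. V2 used bovine kidney inner medulla membranes prepared by differential centrifugation. Kd came from a weighted nonlinear least-squares fit to logistic curves.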
# Vasopressin V2 receptor = Vasopressin V2 receptor (Bos taurus, UniProt P48044); assay: Inhibition of radioligand [3H]AVP binding to V2 receptor in bovine kidney inner medulla membrane; summary of the method: as §1
# [4] = Selectivity aUT/aP ratio of the compound; assay type: functional
# Summary of the method: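 Reciprocal of the ratio of effective doses in the uterotonic in vitro test (mol/L) and the pressor test (mol/kg). Where given in parentheses, the reciprocal of the ratio of the uterotonic in vivo dose (mol/kg) to the pressor dose (mol/kg).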
# Rattus norvegicus [5] = species: Rattus norvegicus; assay: In vitro antiuterotonic activity in rat oxytocic bioassay in the presence of 1 mM Mg2+; assay type: functional; settings: read-out: pA2 (converted)
# Summary of the method: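 Isolated rat uterus in medium containing 1 mM Mg2+, with oxytocin-induced contractions challenged by the antagonist.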
# Sequence of Vasopressin V2 receptor (P48044 whole entry): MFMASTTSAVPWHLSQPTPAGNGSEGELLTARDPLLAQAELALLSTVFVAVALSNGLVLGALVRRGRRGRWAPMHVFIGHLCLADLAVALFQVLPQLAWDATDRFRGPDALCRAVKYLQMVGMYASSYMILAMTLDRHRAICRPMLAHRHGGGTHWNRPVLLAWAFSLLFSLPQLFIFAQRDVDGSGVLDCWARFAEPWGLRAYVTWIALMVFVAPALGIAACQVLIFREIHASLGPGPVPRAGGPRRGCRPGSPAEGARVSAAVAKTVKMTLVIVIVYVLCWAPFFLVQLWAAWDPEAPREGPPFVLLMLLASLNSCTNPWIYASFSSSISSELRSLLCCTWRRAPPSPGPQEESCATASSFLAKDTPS
SMILES,Kd (Vasopressin V1 receptor) [nM],Kd (Vasopressin V2 receptor) [nM],Kb (Rattus norvegicus [1]) [nM],Kb (Rattus norvegicus [2]) [nM],Kb (Rattus norvegicus [3]) [nM],Ratio [4],Kb (Rattus norvegicus [5]) [nM]
NC(=O)CC[C@@H]1NC(=O)[C@H](Cc2ccccc2)NC(=O)[C@H](Cc2ccc(O)cc2)NC(=O)CC2(CCCCC2)SSC[C@H](C(=O)N2CCC[C@H]2C(=O)N[C@@H](CCCN=C(N)N)C(=O)NCC(N)=O)NC(=O)[C@H](CC(N)=O)NC1=O,–,–,–,–,–,0.6,–
CC[C@H](C)[C@@H]1NC(=O)[C@@H](Cc2ccc(OC)cc2)NC(=O)CC2(CCCCC2)SSC[C@@H](C(=O)N2CCC[C@H]2C(=O)N[C@@H](CCCN)C(=O)NCC(N)=O)NC(=O)[C@H](CC(N)=O)NC(=O)[C@H](CCC(N)=O)NC1=O,–,–,3.02,–,11,–,–
CN(CC(=O)N[C@@H](CCCNC(=N)N)C(=O)NCC(N)=O)C(=O)[C@@H]1CSSC2(CCCCC2)CC(=O)N[C@@H](Cc2ccc(O)cc2)C(=O)N[C@@H](Cc2ccccc2)C(=O)N[C@@H](CCC(N)=O)C(=O)N[C@@H](CC(N)=O)C(=O)N1,0.59,240,–,–,–,–,–
CN(CC(=O)N[C@@H](CCCN=C(N)N)C(=O)NCC(N)=O)C(=O)[C@@H]1CSSC2(CCCCC2)CC(=O)N[C@@H](Cc2ccc(O)cc2)C(=O)N[C@@H](Cc2ccccc2)C(=O)N[C@@H](CCC(N)=O)C(=O)N[C@@H](CC(N)=O)C(=O)N1,–,–,112,–,11.7,–,–
CC[C@H](C)[C@@H]1NC(=O)C(Cc2ccccc2)NC(=O)CCSSC[C@H](C(=O)N(C)CC(=O)N[C@@H](CCCN=C(N)N)C(=O)NCC(N)=O)NC(=O)[C@H](CC(N)=O)NC(=O)[C@H](CCC(N)=O)NC1=O (stereo in doubt) [listing 2 of 2 here],–,–,5.01,39.8,398,–,10
"CC[C@H](C)[C@@H]1NC(=O)[C@@H](Cc2c[nH]c3ccccc23)NC(=O)CC2(CCCCC2)SSC[C@@H](C(=O)N(C)CC(=O)N[C@@H](CCCN=C(N)N)C(=O)NCC(N)=O)NC(=O)[C@H](CC(N)=O)NC(=O)[C@H](CCC(N)=O)NC1=O (HELM PEPTIDE1{[dW].I.Q.N.C.[Sar].R.G.[am]}|CHEM1{[O=C(CC1(S[*:2])CCCCC1)[*:1]]}$PEPTIDE1,CHEM1,1:R1-1:R1|PEPTIDE1,CHEM1,5:R3-1:R2$$$V2.0)",3.8,300000,12.6,31.6,31.6,–,20

# Second part, led by results:
Kd (Vasopressin V1 receptor) [nM],Kd (Vasopressin V2 receptor) [nM],SMILES,Kb (Rattus norvegicus [1]) [nM],Kb (Rattus norvegicus [2]) [nM],Kb (Rattus norvegicus [3]) [nM],Ratio [4],Kb (Rattus norvegicus [5]) [nM]
0.32,29,CCOc1ccc(CC2NC(=O)CC3(CCCCC3)SSC[C@@H](C(=O)N(C)CC(=O)N[C@@H](CCCN=C(N)N)C(=O)NCC(N)=O)NC(=O)[C@H](CC(N)=O)NC(=O)[C@H](CCC(N)=O)NC(=O)[C@H](Cc3ccccc3)NC2=O)cc1 (stereo in doubt),3.98,79.4,10,2.5,–
0.22,230,CN(CC(=O)N[C@@H](CCCN=C(N)N)C(=O)NCC(N)=O)C(=O)[C@@H]1CSSC2(CCCCC2)CC(=O)NC(Cc2ccc(O)cc2)C(=O)N[C@@H](Cc2ccccc2)C(=O)N[C@@H](CCC(N)=O)C(=O)N[C@@H](CC(N)=O)C(=O)N1 (stereo in doubt),10,100,10,–,–
0.96,98,CN(CC(=O)N[C@@H](CCCN=C(N)N)C(=O)NCC(N)=O)C(=O)[C@@H]1CSSC2(CCCCC2)CC(=O)NC(Cc2ccccc2)C(=O)NC(Cc2ccccc2)C(=O)N[C@@H](CCC(N)=O)C(=O)N[C@@H](CC(N)=O)C(=O)N1 (stereo in doubt),7.94,25.1,15.8,2,–
13.1,35,CCOc1ccc(CC2NC(=O)CC3(CCCCC3)SSC[C@H](C(=O)N(C)CC(=O)N[C@@H](CCCN=C(N)N)C(=O)NCC(N)=O)NC(=O)[C@H](CC(N)=O)NC(=O)[C@H](CCC(N)=O)NC(=O)[C@H]([C@@H](C)CC)NC2=O)cc1 (stereo in doubt),5.01,31.6,398,80,7.94
2,811,CC[C@H](C)[C@@H]1NC(=O)[C@@H](Cc2ccc(OC)cc2)NC(=O)CC2(CCCCC2)SSC[C@@H](C(=O)N(C)CC(=O)N[C@@H](CCCN=C(N)N)C(=O)NCC(N)=O)NC(=O)[C@H](CC(N)=O)NC(=O)[C@H](CCC(N)=O)NC1=O,2.51,31.6,20,–,6.31
50.1,421,CC[C@H](C)[C@@H]1NC(=O)C(Cc2ccccc2)NC(=O)CCSSC[C@H](C(=O)N(C)CC(=O)N[C@@H](CCCN=C(N)N)C(=O)NCC(N)=O)NC(=O)[C@H](CC(N)=O)NC(=O)[C@H](CCC(N)=O)NC1=O (stereo in doubt) [listing 1 of 2 here],–,–,–,–,–
8.28,182,CC[C@H](C)C1NC(=O)CC2(CCCCC2)SSC[C@@H](C(=O)N(C)CC(=O)N[C@@H](CCCN=C(N)N)C(=O)NCC(N)=O)NC(=O)[C@H](CC(N)=O)NC(=O)[C@H](CCC(N)=O)NC(=O)[C@H](Cc2ccccc2)NC1=O (stereo in doubt),31.6,251,63.1,–,100
8.28,311,CC[C@H](C)[C@@H]1NC(=O)C(Cc2ccccc2)NC(=O)CC2(CCCCC2)SSC[C@H](C(=O)N(C)CC(=O)N[C@@H](CCCN=C(N)N)C(=O)NCC(N)=O)NC(=O)[C@H](CC(N)=O)NC(=O)[C@H](CCC(N)=O)NC1=O (stereo in doubt),10,39.8,100,10,10
